# Assay results as given in ChEMBL document CHEMBL1156831, “Discovery of matrix metalloproteases selective and activated peptide-doxorubicin prodrugs as anti-tumor agents” (Bioorg Med Chem Lett, 2010).
# Numbered stars: 1 amine (or outer) side, 2 acyl side, 3 side chain; on linkers, the order of the positions; unused ones are H or OH. Square brackets hold non-standard residues; d marks the D form. Peptide text beside a SMILES is read from it. * marks the point of attachment. ξ: configuration not given here. Doxorubicin(3'-N) = COc1cccc2c1C(=O)c1c(O)c3c(c(O)c1C2=O)C[C@@](O)(C(=O)CO)C[C@@H]3O[C@H]1C[C@H](N*)[C@H](O)[C@H](C)O1; X4 = O=C(c1cc(S(=O)(=O)O)cc(S(=O)(=O)O)c1)*; X6 = CN1CCN(CCCC(N[*:1])C(=O)[*:2])CC1; hTyr = N[C@@H](CCc1ccc(O)cc1)C(=O)O; X2 = O=C(C(CCc1ccncc1)N[*:1])[*:2]; hPhe = N[C@@H](CCc1ccccc1)C(=O)O; Cit = NC(=O)NCCC[C@H](N)C(=O)O; Suc = O=C(CCC(=O)[*:2])[*:1]; X5 = O=C(CS(=O)(=O)O)*; ξP = O=C(O)C1CCCN1; Bn = c1ccc(C*)cc1
# Columns and labels:
# [1] = Compound remaining in mouse blood after 6 hrs; assay type: ADME, tissue-based; details: read-out: Stability
# [2] = biological target: Matrix metalloproteinase-9 (Homo sapiens) (UniProt P14780); assay: Ratio Kcat to Ki for MMP9
# [3] = biological target: Neprilysin (Homo sapiens) (UniProt P08473); assay: Ratio Kcat to […] for neprilysin
# [4] = biological target: Matrix metalloproteinase-14 (Homo sapiens) (UniProt P50281); assay: Ratio Kcat to […] for MMP14
# [5] = Aqueous solubility at pH 7.4; assay type: physicochemical; details: aqueous medium
# [6] = biological target: 72 kDa type IV collagenase (Homo sapiens) (UniProt P08253); assay: Ratio Kcat to Ki for MMP2
# [7] = Biodistribution in tumor in mouse bearing human HT1080 relative to doxorubicin; assay type: ADME, organism-based, Neoplasm; details: in vivo
# Procedure, shortened: (§1)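 Dox was measured in HT1080 xenograft tumor and in heart tissue 24 h after a single iv dose in mice. The tumor/heart Dox ratio was normalized to the ratio obtained with free Dox.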
# [8] = Ratio of drug level in tumor to heart in mouse bearing human HT1080 cells relative to doxorubicin; assay type: ADME; details: ht-1080; procedure, shortened: as §1
# Bone marrow [9] = assay: Bone marrow toxicity in mouse bone marrow assessed as reticulocyte count at 2 umol/kg qd for 10 days; assay type: tissue-based; details: in vivo, 240 h
# Procedure, shortened: (§2)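 Mice were dosed once daily for 10 days (qdx10). Marrow toxicity was read out as the reticulocyte level, expressed as a percentage, and compared with vehicle-treated mice.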
# Bone marrow [10] = assay: Bone marrow toxicity in mouse bone marrow assessed as reticulocyte count at 4 umol/kg qd for 10 days; assay type: tissue-based; details: in vivo, 240 h; procedure, shortened: as §2
# Bone marrow [11] = assay: Bone marrow toxicity in mouse bone marrow assessed as reticulocyte count at 6 umol/kg qd for 10 days; assay type: tissue-based; details: in vivo, 240 h; procedure, shortened: as §2
# Bone marrow [12] = assay: Bone marrow toxicity in mouse bone marrow assessed as reticulocyte count at 14 umol/kg qd for 10 days; assay type: tissue-based; details: in vivo, 240 h; procedure, shortened: as §2
# Chain of Neprilysin (Homo sapiens) (P08473 whole entry): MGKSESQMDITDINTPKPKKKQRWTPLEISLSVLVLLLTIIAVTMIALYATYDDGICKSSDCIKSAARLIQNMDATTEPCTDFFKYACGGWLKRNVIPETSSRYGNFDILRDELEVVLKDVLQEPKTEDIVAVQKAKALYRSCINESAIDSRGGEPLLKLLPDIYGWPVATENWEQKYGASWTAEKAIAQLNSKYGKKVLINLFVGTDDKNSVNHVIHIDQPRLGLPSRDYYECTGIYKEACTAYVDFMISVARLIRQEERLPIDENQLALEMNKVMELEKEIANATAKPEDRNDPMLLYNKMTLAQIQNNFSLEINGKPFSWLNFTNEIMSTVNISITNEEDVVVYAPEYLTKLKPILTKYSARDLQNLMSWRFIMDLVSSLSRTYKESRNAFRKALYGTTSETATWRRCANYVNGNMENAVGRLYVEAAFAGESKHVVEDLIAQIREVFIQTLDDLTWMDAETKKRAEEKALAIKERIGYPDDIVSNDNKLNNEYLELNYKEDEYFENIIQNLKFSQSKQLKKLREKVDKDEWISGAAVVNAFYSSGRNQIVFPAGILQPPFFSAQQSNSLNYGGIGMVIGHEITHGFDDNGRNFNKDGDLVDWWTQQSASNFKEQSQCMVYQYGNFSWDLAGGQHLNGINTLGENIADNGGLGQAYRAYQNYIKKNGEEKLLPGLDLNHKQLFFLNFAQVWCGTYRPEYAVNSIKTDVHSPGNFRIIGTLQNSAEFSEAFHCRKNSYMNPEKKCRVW
# Chain of 72 kDa type IV collagenase (Homo sapiens) (P08253 110-660 limits assumed): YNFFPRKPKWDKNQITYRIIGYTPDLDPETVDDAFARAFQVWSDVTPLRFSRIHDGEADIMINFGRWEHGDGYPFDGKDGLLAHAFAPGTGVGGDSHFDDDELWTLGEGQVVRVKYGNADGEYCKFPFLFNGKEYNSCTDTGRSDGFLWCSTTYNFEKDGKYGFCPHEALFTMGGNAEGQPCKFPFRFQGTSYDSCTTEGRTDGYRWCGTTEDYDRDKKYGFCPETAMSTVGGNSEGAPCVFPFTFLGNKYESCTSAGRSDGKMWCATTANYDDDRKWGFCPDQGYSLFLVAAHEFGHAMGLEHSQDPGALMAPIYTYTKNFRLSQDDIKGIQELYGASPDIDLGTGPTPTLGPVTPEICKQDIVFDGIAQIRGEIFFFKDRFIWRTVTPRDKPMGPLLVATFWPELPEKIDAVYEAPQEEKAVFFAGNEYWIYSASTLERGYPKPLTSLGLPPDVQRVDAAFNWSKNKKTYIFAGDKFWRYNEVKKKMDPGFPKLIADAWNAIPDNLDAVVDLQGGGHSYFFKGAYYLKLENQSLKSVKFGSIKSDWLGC
# Chain of Matrix metalloproteinase-9 (Homo sapiens) (P14780 whole entry): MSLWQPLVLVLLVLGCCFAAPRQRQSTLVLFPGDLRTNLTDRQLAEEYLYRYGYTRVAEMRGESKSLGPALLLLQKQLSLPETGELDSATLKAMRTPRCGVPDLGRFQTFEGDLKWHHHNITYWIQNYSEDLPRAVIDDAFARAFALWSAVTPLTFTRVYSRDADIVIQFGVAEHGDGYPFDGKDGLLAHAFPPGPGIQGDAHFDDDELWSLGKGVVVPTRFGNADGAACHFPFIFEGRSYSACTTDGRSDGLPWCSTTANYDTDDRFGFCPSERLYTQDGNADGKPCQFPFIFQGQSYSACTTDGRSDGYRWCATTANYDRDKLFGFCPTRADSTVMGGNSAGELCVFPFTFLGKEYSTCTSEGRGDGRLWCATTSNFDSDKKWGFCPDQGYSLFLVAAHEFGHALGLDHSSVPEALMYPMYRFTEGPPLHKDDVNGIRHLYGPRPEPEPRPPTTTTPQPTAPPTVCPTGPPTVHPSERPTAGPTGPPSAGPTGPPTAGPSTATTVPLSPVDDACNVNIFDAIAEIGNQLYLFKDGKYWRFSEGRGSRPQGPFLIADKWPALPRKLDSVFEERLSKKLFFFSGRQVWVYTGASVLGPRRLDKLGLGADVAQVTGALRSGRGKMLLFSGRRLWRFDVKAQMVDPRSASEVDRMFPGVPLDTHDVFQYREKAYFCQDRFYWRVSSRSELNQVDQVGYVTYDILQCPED
Compound,remaining at 6 h [1] [%],Ratio [2],Ratio [3],Ratio [4],solubility [5] [µg/mL],Ratio [6],Drug uptake [7] [pmol/g],Ratio [8],Activity (Bone marrow [9]) [%],Activity (Bone marrow [10]) [%],Activity (Bone marrow [11]) [%],Activity (Bone marrow [12]) [%]
COc1cccc2c1C(=O)c1c(O)c3c(c(O)c1C2=O)C[C@@](O)(C(=O)CO)C[C@@H]3O[C@H]1C[C@H](NC(=O)[C@H](CC(C)C)NC(=O)[C@H](Cc2ccc(O)cc2)NC(=O)[C@H](CSCc2ccccc2)NC(=O)CNC(=O)[C@H](CC(C)C)NC(=O)[C@@H]2CCCN2C(=O)[C@H](CCC(=O)O)NC(C)=O)[C@H](O)[C@H](C)O1 (Ac-EPLGC(Bn)YL-{Doxorubicin(3'-N)}),90,107,< 1,97,> 2200,40,,,,,,
COc1cccc2c1C(=O)c1c(O)c3c(c(O)c1C2=O)C[C@@](O)(C(=O)CO)C[C@@H]3O[C@H]1C[C@H](NC(=O)[C@H](CC(C)C)NC(=O)[C@H](CC(C)C)NC(=O)CNC(=O)[C@H](CC(C)C)NC(C)=O)[C@H](O)[C@H](C)O1 (Ac-LGLL-{Doxorubicin(3'-N)}),,< 1,5,< 1,,< 1,,,,,,
COc1cccc2c1C(=O)c1c(O)c3c(c(O)c1C2=O)C[C@@](O)(C(=O)CO)C[C@@H]3O[C@H]1C[C@H](NC(=O)[C@H](CC(C)C)NC(=O)CNC(=O)[C@H](CC(C)C)NC(=O)[C@@H]2CCCN2C(C)=O)[C@H](O)[C@H](C)O1 (Ac-PLGL-{Doxorubicin(3'-N)}),,< 1,,,,< 1,,,,,,
COc1cccc2c1C(=O)c1c(O)c3c(c(O)c1C2=O)C[C@@](O)(C(=O)CO)C[C@@H]3O[C@H]1C[C@H](NC(=O)[C@H](CC(C)C)NC(=O)[C@H](CC(C)C)NC(=O)CNC(=O)[C@H](CC(C)C)NC(=O)[C@@H]2CCCN2C(C)=O)[C@H](O)[C@H](C)O1 (Ac-PLGLL-{Doxorubicin(3'-N)}),,> 120,22,4,,18,,,,,,
COc1cccc2c1C(=O)c1c(O)c3c(c(O)c1C2=O)C[C@@](O)(C(=O)CO)C[C@@H]3O[C@H]1C[C@H](NC(=O)[C@H](CC(C)C)NC(=O)[C@H](C)NC(=O)[C@H](Cc2ccc(O)cc2)NC(=O)[C@H](CC(C)C)NC(=O)CNC(=O)[C@H](CC(C)C)NC(=O)[C@@H]2CCCN2C(C)=O)[C@H](O)[C@H](C)O1 (Ac-PLGLYAL-{Doxorubicin(3'-N)}),,> 120,> 120,> 120,,> 120,,,,,,
COc1cccc2c1C(=O)c1c(O)c3c(c(O)c1C2=O)C[C@@](O)(C(=O)CO)C[C@@H]3O[C@H]1C[C@H](NC(=O)[C@H](CC(C)C)NC(=O)C(CCCN2CCN(C)CC2)NC(=O)[C@H](CCc2ccccc2)NC(=O)CNC(=O)[C@H](CC(C)C)NC(=O)[C@@H]2CCCN2C(C)=O)[C@H](O)[C@H](C)O1 (stereo partly drawn) (Ac-PLG[hPhe][X6]L-{Doxorubicin(3'-N)}),100,73,< 1,> 120,130,55,,,,,,
COc1cccc2c1C(=O)c1c(O)c3c(c(O)c1C2=O)C[C@@](O)(C(=O)CO)C[C@@H]3O[C@H]1C[C@H](NC(=O)[C@H](CC(C)C)NC(=O)[C@H](Cc2ccc(O)cc2)NC(=O)[C@@H](NC(=O)CNC(=O)[C@H](CO)NC(=O)[C@@H]2CCCN2C(=O)c2cc(S(=O)(=O)O)cc(S(=O)(=O)O)c2)[C@@H](C)OCc2ccccc2)[C@H](O)[C@H](C)O1 (X4-PSGT(Bn)YL-{Doxorubicin(3'-N)}),100,> 120,< 1,> 120,,114,600,13,,,,
COc1cccc2c1C(=O)c1c(O)c3c(c(O)c1C2=O)C[C@@](O)(C(=O)CO)C[C@@H]3O[C@H]1C[C@H](NC(=O)[C@H](CC(C)C)NC(=O)[C@H](Cc2ccc(O)cc2)NC(=O)[C@H](COCc2ccccc2)NC(=O)CNC(=O)[C@H](CCCNC(N)=O)NC(=O)[C@@H]2CCCN2C(=O)CS(=O)(=O)O)[C@H](O)[C@H](C)O1 (X5-P[Cit]GS(Bn)YL-{Doxorubicin(3'-N)}),29,38,< 1,56,> 2300,25,,,,,,
COc1cccc2c1C(=O)c1c(O)c3c(c(O)c1C2=O)C[C@@](O)(C(=O)CO)C[C@@H]3O[C@H]1C[C@H](N)[C@H](O)[C@H](C)O1 [DOXORUBICIN],,,,,,,1600,1,0.4,0.1,0.3,0.2

# The next lines start with results.
remaining at 6 h [1] [%],Ratio [2],Ratio [3],Ratio [4],solubility [5] [µg/mL],Ratio [6],Drug uptake [7] [pmol/g],Ratio [8],Compound,Activity (Bone marrow [9]) [%],Activity (Bone marrow [10]) [%],Activity (Bone marrow [11]) [%],Activity (Bone marrow [12]) [%]
,1,8,24,,6,,,COc1cccc2c1C(=O)c1c(O)c3c(c(O)c1C2=O)C[C@@](O)(C(=O)CO)C[C@@H]3O[C@H]1C[C@H](NC(=O)[C@H](CC(C)C)NC(=O)[C@H](Cc2ccc(O)cc2)NC(=O)[C@H](CC(C)C)NC(=O)CNC(=O)[C@H](CC(C)C)NC(C)=O)[C@H](O)[C@H](C)O1 (Ac-LGLYL-{Doxorubicin(3'-N)}),,,,
,390,22,> 120,,88,,,COc1cccc2c1C(=O)c1c(O)c3c(c(O)c1C2=O)C[C@@](O)(C(=O)CO)C[C@@H]3O[C@H]1C[C@H](NC(=O)[C@H](CC(C)C)NC(=O)[C@H](Cc2ccc(O)cc2)NC(=O)[C@H](CC(C)C)NC(=O)CNC(=O)[C@H](CC(C)C)NC(=O)[C@@H]2CCCN2C(C)=O)[C@H](O)[C@H](C)O1 (Ac-PLGLYL-{Doxorubicin(3'-N)}),,,,
,34,< 1,25,,7,,,COc1cccc2c1C(=O)c1c(O)c3c(c(O)c1C2=O)C[C@@](O)(C(=O)CO)C[C@@H]3O[C@H]1C[C@H](NC(=O)[C@H](CC(C)C)NC(=O)[C@H](Cc2ccc(O)cc2)NC(=O)[C@H](COCc2ccccc2)NC(=O)CNC(=O)[C@H](CC(C)C)NC(=O)[C@@H]2CCCN2C(C)=O)[C@H](O)[C@H](C)O1 (Ac-PLGS(Bn)YL-{Doxorubicin(3'-N)}),,,,
31,79,2.1,69,40,24,,,COC[C@H](NC(=O)CNC(=O)[C@H](CC(C)C)NC(=O)[C@@H]1CCCN1C(C)=O)C(=O)N[C@@H](Cc1ccc(O)cc1)C(=O)N[C@@H](CC(C)C)C(=O)N[C@H]1C[C@H](O[C@H]2C[C@](O)(C(=O)CO)Cc3c(O)c4c(c(O)c32)C(=O)c2c(OC)cccc2C4=O)O[C@@H](C)[C@H]1O (Ac-PLGS(Me)YL-{Doxorubicin(3'-N)}),,,,
59,43,< 1,58,380,21,,,COc1cccc2c1C(=O)c1c(O)c3c(c(O)c1C2=O)C[C@@](O)(C(=O)CO)C[C@@H]3O[C@H]1C[C@H](NC(=O)[C@H](CC(C)C)NC(=O)[C@H](Cc2ccc(O)cc2)NC(=O)C(CCc2ccncc2)NC(=O)CNC(=O)[C@H](CC(C)C)NC(=O)[C@@H]2CCCN2C(C)=O)[C@H](O)[C@H](C)O1 (stereo partly drawn) (Ac-PLG[X2]YL-{Doxorubicin(3'-N)}),,,,
,< 1,1,19,,11,,,COc1cccc2c1C(=O)c1c(O)c3c(c(O)c1C2=O)C[C@@](O)(C(=O)CO)C[C@@H]3O[C@H]1C[C@H](NC(=O)[C@H](CC(C)C)NC(=O)[C@H](C)NC(=O)[C@H](CCc2ccccc2)NC(=O)CNC(=O)[C@H](CC(C)C)NC(=O)[C@@H]2CCCN2C(C)=O)[C@H](O)[C@H](C)O1 (Ac-PLG[hPhe]AL-{Doxorubicin(3'-N)}),,,,
13,> 120,< 1,> 120,1,116,,,COc1cccc2c1C(=O)c1c(O)c3c(c(O)c1C2=O)C[C@@](O)(C(=O)CO)C[C@@H]3O[C@H]1C[C@H](NC(=O)[C@H](CC(C)C)NC(=O)[C@H](CCc2ccc(O)cc2)NC(=O)[C@H](CCc2ccccc2)NC(=O)CNC(=O)[C@H](CC(C)C)NC(=O)[C@@H]2CCCN2C(C)=O)[C@H](O)[C@H](C)O1 (Ac-PLG[hPhe][hTyr]L-{Doxorubicin(3'-N)}),,,,
100,52,< 1,89,1400,20,,,COc1cccc2c1C(=O)c1c(O)c3c(c(O)c1C2=O)C[C@@](O)(C(=O)CO)C[C@@H]3O[C@H]1C[C@H](NC(=O)[C@H](CC(C)C)NC(=O)[C@H](Cc2ccc(O)cc2)NC(=O)[C@H](COCc2ccccc2)NC(=O)CNC(=O)[C@H](CC(C)C)NC(=O)C2CCCN2C(=O)CCC(=O)O)[C@H](O)[C@H](C)O1 (stereo partly drawn) (Suc-[ξP]LGS(Bn)YL-{Doxorubicin(3'-N)}),,,,
90,25,< 1,111,> 2400,37,1500,16,COc1cccc2c1C(=O)c1c(O)c3c(c(O)c1C2=O)C[C@@](O)(C(=O)CO)C[C@@H]3O[C@H]1C[C@H](NC(=O)[C@H](CC(C)C)NC(=O)[C@H](Cc2ccc(O)cc2)NC(=O)[C@H](COCc2ccccc2)NC(=O)CNC(=O)[C@H](CC(C)C)NC(=O)[C@@H]2CCCN2C(=O)CS(=O)(=O)O)[C@H](O)[C@H](C)O1 (X5-PLGS(Bn)YL-{Doxorubicin(3'-N)}),,,,
